Shown is part of a subset that was picked to be rich in hits.
INS promoter act = TRM-6 insulin promoter activation | TRM-6 cells (human fetal islet line), insulin promoter eGFP reporter, imaging; plate-scaled: unstimulated 0, stimulated control 100 | activation, % at 2 µM | 130,000 tested, 0.81% active | AID 1296;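 active means activation at 2 µM above a set limit, confirmed on inspection of the cell images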;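 further: share of cells whose green reporter signal exceeds an intensity cutoff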
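Material: TRM-6 insulin promoter–eGFP reporter cells. Buffer or medium: Low-glucose (5.5 mM) medium with tamoxifen. Probe or stimulus: tamoxifen at 0.75 µM added at seeding for reporter induction. Times: tamoxifen pre-incubation 15 h overnight, then compound exposure 48 h at 37 °C. Detection: high-content imaging of fixed cells with Hoechst nuclear stain.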
* = called active by the depositor.

SMILES	INS promoter act
CCOC(=O)N1CCN(CCC(=O)Nc2cc([N+](=O)[O-])ccc2OC)CC1	330.8*
CCOC(=O)c1c(NC(=S)Nc2ccc(Cl)cc2)sc(C)c1C	-5.4
O=c1c2ccccc2nnn1CSc1nc2ccccc2c(=O)n1CCCO	9.1
COc1cccc(NC(=O)COc2ccc(S(=O)(=O)NC(C)C)cc2)c1	0.0
Cc1ccc(-c2ccc(CCC(=O)O)n2CC(=O)O)cc1	-3.6
CCOC(=O)c1ccccc1NC(=O)COc1cc(=O)n(CC)c2ccccc12	306.7
CN(Cc1nc(-c2cnccn2)no1)Cc1n[nH]c2c1CCCC2	-9.5
CCOc1ccccc1NC(=S)NNS(=O)(=O)c1c(C)cc(C)cc1C	8.1
Cc1cc(C)n(Cc2ccc(Cl)c(Cl)c2)c(=O)c1S(=O)(=O)c1ccccc1	-3.6
CC(=O)c1ccc2cccc3c2c1N=CN3C	130.0*
Cc1cccc2cc(CN(Cc3ccco3)C(=O)c3cccs3)c(=O)[nH]c12	-3.4
COc1ccc(C2=CC(=O)OC(C)(c3ccccc3)O2)cc1 (centres undefined)	-1.6
COC(=O)c1sccc1NC(=O)c1csc(C)c1	-40.1
O=c1c2ccccc2nnn1CSc1nnc(-c2cccs2)n1Cc1ccccc1	4.3
COc1ccc(OC)c(/C=N/N(C)c2ccccc2)c1	132.1*
COCCN(Cc1ccccc1)C(=S)Nc1ccc(OC(F)F)cc1	-7.1
CCOc1ccc(OCCOCCn2ccnc2)cc1	6.5
O=C(Nc1sc2c(c1C(=O)N1CCOCC1)CCCCC2)c1cccnc1	-9.1
O=[N+]([O-])c1cccc(-c2nc(NCc3ccccc3)c3ccccc3n2)c1	322.2*
CC1SC(c2ccc(Cl)cc2)NC1=O (centres undefined)	443.8*
CCc1nc(SCC(=O)Nc2ccnc3ccccc23)n[nH]1	204.5
O=C(CCl)Nc1cccn2ncnc12	-3.4
Cc1cc2nc(CCN(C(=S)NCC(C)C)C3CCCC3)[nH]c2cc1C	-4.4
Oc1cc2c(cc1CN1CCN(c3cccc(C(F)(F)F)c3)CC1)CCC2	81.6*
Cc1ccccc1N(CC(=O)N/N=C/c1ccc(N(C)C)cc1)C(=O)c1ccccc1	-2.7
SMILES	INS promoter act
Cc1ccccc1NC(=O)CCSc1nnnn1-c1ccccc1	0.0
CCC(=O)c1c(OCc2ccccc2)ccc2c(C)cc(=O)oc12	-6.7
O=C1c2ccsc2SCCN1Cc1c(Cl)cccc1Cl	107.1
CCCCNC(=S)NNC(=O)C12CC3CC(CC(C3)C1)C2	86.2*
Cc1ccc(NCC(O)C(O)C(O)CO)cc1C (centres undefined)	426.7*
Cc1nc(C#N)c(N/N=C/c2cccc(Cl)c2)o1	300.0*
O=S(=O)([N-]c1nc2ccccc2nc1-[n+]1ccc(-c2ccncc2)cc1)c1ccccc1	-8.3
CN1C=CC2=C(C#N)C(N)C(C#N)(C#N)[C@H](c3ccccc3)[C@H]2C1 (some centres undefined)	300.0*
CCC1(CC)C(=O)NC(=O)NC1=Nc1cccc(OC)c1	167.7*
COc1ccc(N2CCN(S(=O)(=O)c3cccs3)CC2)cc1	500.0*
CC(=O)c1c(C)[nH]c(C(=O)CSc2nnc(-c3ccccc3)o2)c1C	-3.3
CCC(C(=O)NCc1cccnc1)c1ccccc1 (centres undefined)	440.0*
CC(OC(=O)CCc1nc2ccccc2[nH]c1=O)c1ccccc1 (centres undefined)	471.4*
Fc1ccc(Sc2ccccc2CNC2=NCCN2)cc1	0.0
Cc1onc(-c2ccccc2)c1C(=O)N1CCCN(C(=O)c2c(-c3ccccc3)noc2C)CC1	-2.8
CC(c1n[nH]c(=S)n1-c1ccc(F)cc1)N1CCCCC1 (centres undefined)	2.4
CC(=O)c1cn(CC(=O)NCc2cccnc2)c2ccccc12	5.3
CCn1nnnc1NCc1ccc(OCc2c(F)cccc2Cl)c(OC)c1	107.1
COc1ccc(C(=O)Cc2nnc(C)s2)cc1	6.7
COc1ccc(N2CCN(C(=O)C34CCC(C)(C(=O)C3)C4(C)C)CC2)cc1 (centres undefined)	-5.7
O=C1C=CC(=O)N1Nc1ccc(Br)cc1	-3.4
Cc1ccc(OCn2c(=O)sc3ccccc32)cc1	437.1*
COC(=O)c1oc2ccc(Cl)cc2c1-n1cccc1	2.6
COc1cccc(-c2csc3nc[nH]c(=O)c23)c1	-88.6
COCCn1c(C)cc(C(=O)CSc2nc3ccccc3s2)c1C	0.0
SMILES	INS promoter act
O=C(c1ccccn1)c1cc2ccccc2n1S(=O)(=O)c1ccccc1	3.4
C#CC[N+](C)(C)C(C#Cc1ccccc1)CC=C (centres undefined)	-2.3
O=C(c1cccs1)N1CCN(Cc2ccccn2)CC1	4.3
COc1ccc(C(=O)N/C(=C/c2ccco2)C(=O)NC2CCS(=O)(=O)C2)cc1 (centres undefined)	-7.1
CC(NS(=O)(=O)c1ccc(CCC(=O)NCc2cccnc2)cc1)c1ccccc1 (centres undefined)	133.3
CSCCC(NC(=O)CCN1C(=O)c2ccccc2C1=O)C(=O)O (centres undefined)	6.4
Cc1nn(-c2ccccc2)cc1C(=S)Nc1ccccc1	-7.1
c1ccc(Oc2cc(-n3cccn3)ncn2)cc1	9.4
CCOC(=O)CNC(=O)C(Cc1ccccc1)NS(=O)(=O)c1cccs1 (centres undefined)	106.5
COc1ccc(Nc2nc(NC(C)(C)C)nc(N3CCOCC3)n2)c(OC)c1	5.3
O=C(CCS(=O)(=O)Cc1ccccc1)Nc1nc2c(s1)CCCC2	9.7
Cc1ccc(-c2nnc(SCc3ccc(C#N)cc3)n2Cc2ccco2)cc1	2.9
O=C(CCCN1C(=O)c2ccccc2C1=O)NCc1cccnc1	473.3*
N#CC1=C(N)SC(N)=C(C#N)C1c1cccc(O)c1	0.0
CC(C)(NO)/C(=N/O)c1cccs1	2.9
COc1cc2c(cc1NC(=O)COc1ccccc1OC)oc1ccccc12	3.3
N#CC(=C1CCCC1)c1nc(-c2ccccc2)cs1	2.8
CCOc1ncccc1C(=O)N1CCN(Cc2ccc3c(c2)OCO3)CC1	6.7
Cc1ccc(C(=O)NC(=S)Nc2ccccc2N2CCCC2)cc1[N+](=O)[O-]	0.0
C=C(C)C1Cc2c(C)nn(-c3nc(C)cc(C)n3)c2C1 (centres undefined)	8.7
Cc1ccc(-n2nnnc2SCC(=O)N2CCCCC2)cc1	2.9
Cc1ccc(-n2c(-c3cccc(C)c3)n[nH]c2=S)cc1	-7.1
COc1ccccc1CC(=O)Nc1cc(Cl)ccc1O	-4.7
Cc1ccc(C(=O)N/C(N)=N/c2nc3ccccc3o2)cc1	-4.3
COc1cc2c(cc1NC(=O)CCCN1C(=O)CCC1=O)oc1ccccc12	506.3*
Cc1cc2nc(CCN3CCOCC3)n(S(=O)(=O)c3ccc(C(C)(C)C)cc3)c2cc1C	-85.7
Cc1ccc(CSC2=Nc3ccccc3C3=NC(CC(=O)NCc4ccco4)C(=O)N23)cc1 (centres undefined)	-2.6
O=C(CCC(=O)OCCCC(F)(F)C(F)(F)F)Nc1ccccc1	-9.4

Assay outcomes as filed in PubChem.
